Ecoli rRNA inh: inhibitors of bacterial rRNA selective over humanized ribosomes; AID 720706; E. coli WT GFP vs humanized-ribosome RFP mutants, fluorescence, 24 h; hits give low values; DMSO median 0, no signal -100; GFP signal change (wild-type ribosome), % (concentration not given with the values); 350,000 tested, 1.6% active;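 active = significant combined selectivity score with lowered wild-type GFP, culture density cut under 30%, mutant RFP and density less affected; inactive = any of these conditions unmet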
E-selectin induc: E-selectin induction on HUVECs; P16581; HUVEC E-selectin immunofluorescence imaging; normalized: neutral wells 0, TNF-alpha wells 100; activation, % at 7.58 µM; 260,000 tested, 0.37% active; AID 686992;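 active = mean E-selectin-positive cell signal at least 10% of the positive control, reached in at least 60% of replicates, without over 20% cell loss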
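Test system: HUVEC; input: 3,000 HUVEC/well; measured by: immunofluorescence imaging; read-out: % PE-positive cells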
RAD54 inh: inhibitors of human RAD54 branch migration. Q92698. inhibition, % at 10.4 µM. 360,000 tested, 0.14% active. RAD54 Holliday junction branch migration, FAM/BHQ fluorescence. AID 602329;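 active = mean normalized replicate activity at least 40 and at least half of replicates scoring 40 or more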;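 also: 0% = median of neutral control wells and 100% = median of positive control wells; inhibitors cause a drop in the FAM fluorescence signal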
XiGFP reactiv: activators of X-chromosome reactivation in mouse fibroblasts; XiGFP mouse fibroblasts, % GFP-positive cells imaging, 3 d; cells co-treated with 5-aza-dC sensitizer; scaled so ellipticine positive control = 100%; activation, % at 7.58 µM; 360,000 tested, 0.055% active; AID 743238;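 active = mean normalized replicate activation at least 10% and every replicate at or above 10%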;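 also: 0% = median of on-plate neutral control wells and 100% = ellipticine 6 µM median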
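Assay system: SV40-immortalized XiGFP fibroblast cells, line 68-5-11; buffer or medium: DMEM plus 5-aza-dC sensitizer; compound: one concentration, pinned; timing: compounds 3 days, fix/stain 15 min at room temperature; benchmarks: positive control ellipticine, 6 µM final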
PglD inh: inhibitors of Campylobacter jejuni PglD acetyltransferase | purified PglD enzyme, DTNB colorimetric CoA detection | inhibition, % at 12.5 µM | 360,000 tested, 0.098% active | AID 602405; in the data active = inhibition above about 16%, passing the limit was not always enough
RAD52 anneal inh: blocks human RAD52 DNA annealing; 360,000 tested, 0.46% active; P43351; inhibition, % at 18.7 µM; recombinant RAD52 DNA annealing, FRET fluorescence;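 active = every replicate showing at least 50% inhibition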
Target sequence (P43351 whole entry, looked up): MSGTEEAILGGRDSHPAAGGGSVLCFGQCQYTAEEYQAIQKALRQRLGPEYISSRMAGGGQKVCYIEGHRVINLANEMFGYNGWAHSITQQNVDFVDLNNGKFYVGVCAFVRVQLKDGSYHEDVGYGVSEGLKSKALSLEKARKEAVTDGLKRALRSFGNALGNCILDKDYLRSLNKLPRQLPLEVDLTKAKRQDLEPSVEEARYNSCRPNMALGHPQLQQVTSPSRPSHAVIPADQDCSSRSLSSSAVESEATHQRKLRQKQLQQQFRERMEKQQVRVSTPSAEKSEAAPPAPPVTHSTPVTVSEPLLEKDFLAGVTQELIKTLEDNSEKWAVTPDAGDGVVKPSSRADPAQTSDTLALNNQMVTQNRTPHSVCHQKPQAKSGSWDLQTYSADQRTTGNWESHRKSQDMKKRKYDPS
Starred values were filed as active, the others as inactive; . = not tested or not shown; ! = a repeat was not active. Sampled rows, rich in hits. Any-hit rate of the full collection: about 2%.

SMILES	Ecoli rRNA inh	E-selectin induc	RAD54 inh	XiGFP reactiv	PglD inh	RAD52 anneal inh
CC(C)NC(=O)N(C)C[C@@H]1Oc2ccc(NC(=O)CCN3CCOCC3)cc2C(=O)N([C@@H](C)CO)C[C@H]1C	4	33*	8	0	-2	5
CC(C)(C)CC(C)(C)Nc1c(-c2ccc(O)cc2)nc2cnccn12	-25*	.	-1	.	2	-2
Cc1c(C(=O)NCc2ccco2)oc2ccc(Br)cc12	-4	1	6	0	2	7
CCCc1ccc(S(=O)(=O)Nc2ccc(C)c(NS(C)(=O)=O)c2)cc1	-15	0	-10	0	-1	2
COc1ccc(NC(=O)CCN2C(=O)C3C4C=CC(C4)C3C2=O)cc1 (stereo unspecified)	5	.	-2	1	-2	-11
O=C(COc1ccc(Br)cc1)NNC(=O)c1cc(S(=O)(=O)N2CCOCC2)ccc1Cl	-19*	.	6	0	1	8
O=C(OCc1ccc([N+](=O)[O-])cc1)c1ccc(N2CCCC2)c([N+](=O)[O-])c1	14	.	.	0	.	-21
COC(=O)c1sccc1NC(=O)CC1C(=O)NCCN1C(=O)Nc1cc(Cl)ccc1OC (stereo unspecified)	-22*	0	12	0	7	-1
CCOC(=O)Cc1csc(NC(=S)NC(=O)c2ccccc2C)n1	-20*	.	3	.	7	6
CC=Cc1ccc2n(c1=O)C[C@@H]1[C@@H](CO)[C@H](C(=O)NCc3cccc(F)c3)[C@H]2N1S(C)(=O)=O (mixture of isomers)	1	0	1	0	2	-3
O=C(c1ccccn1)N1CC[C@@H]2[C@H](CO)Nc3ccc(-c4ccccc4)cc3[C@@H]21	-6	0	-2	0	0	-93
NS(=O)(=O)c1cccc(NC(=O)c2cccc(-c3ccc(O)cc3)c2)c1	-26*	.	1	0	2	-6
NC(=NCCc1c[nH]c2ccccc12)NS(=O)(=O)c1ccc(F)cc1	-20*	1	.	0	.	-18
Cc1ccccc1C(=O)Nc1c(C(=O)N(CCN(C)C)Cc2ccco2)oc2ccccc12	0	.	2	0	0	-16
COc1cc(C(=O)Nc2ccc3nc(N4CCN(C)CC4)cc(C)c3c2)cc(OC)c1OC	-9	0	44	0	3	56*
COc1ccc(CN(C)C[C@H]2OCCCC[C@H](C)Oc3ccc(NC(=O)Nc4ccc(F)cc4)cc3C(=O)N([C@@H](C)CO)C[C@H]2C)cc1	0	0	2	0	12	-5
CC(C)NC(=O)N(C)C[C@H]1Oc2ccc(NC(=O)CCN3CCOCC3)cc2C(=O)N([C@H](C)CO)C[C@H]1C	-2	26	-3	0	-3	-8
N=c1ccn(CC(=O)c2ccc(-c3ccccc3)cc2)cc1	-41*	0	.	0	.	28
CCOC(=O)C1=C2c3cc(OC)c(OC)cc3CC(C)(C)N2C(=O)C1=O	-3	-2	8	0	9	-18
CCOC(=O)c1c(NC(=O)c2nn(CC)cc2Br)c(C#N)nn1-c1ccccc1	.	.	3	.	9	.
CC=Cc1ccc2n(c1=O)C[C@H]1[C@H](CO)[C@@H](C(=O)NCCOC)[C@@H]2N1Cc1nccs1 (mixture of isomers)	3	0	-1	0	9	6
C[C@H]1CCCCO[C@H](CN(C)S(=O)(=O)c2ccc(F)cc2)[C@@H](C)CN([C@@H](C)CO)C(=O)c2cc(NS(=O)(=O)c3ccc(F)cc3)ccc2O1	-3	6	3	0	1	.
CC1Cc2cc(S(=O)(=O)N3CCN(c4ccc(Cl)cc4)CC3)ccc2N1C(=O)C1CC1 (stereo unspecified)	4	.	-10	0	4	-5
CCCc1cn(CC[C@@H]2CC[C@@H](NC(=O)C3CCC3)[C@@H](CO)O2)nn1	1	0	-8	-1	-3	4
N#C/C(=C\c1ccc(O)cc1)c1nc2ccccc2o1	-35*	2	-14	0	0	-492
SMILES	Ecoli rRNA inh	E-selectin induc	RAD54 inh	XiGFP reactiv	PglD inh	RAD52 anneal inh
O=[N+]([O-])c1cc(S(=O)(=O)O)cc([N+](=O)[O-])c1NN(c1ccccc1)c1ccccc1	-1	56*	-7	0	1	-17
COc1ccc(CN(C)C[C@H]2OCCCC[C@H](C)Oc3ccc(NS(=O)(=O)c4c(C)noc4C)cc3C(=O)N([C@H](C)CO)C[C@H]2C)cc1	0	1	-10	0	-2	.
CCC(=O)c1ccc(OCCn2cnc3ccccc32)cc1	-34*	1	.	0	.	-15
Cc1ccc(S(=O)(=O)Nc2ccc3c(c2)C(=O)N([C@@H](C)CO)C[C@@H](C)[C@H](CN(C)C(=O)CCCN(C)C)OCCCC[C@@H](C)O3)cc1	3	.	4	0	-3	28
COc1ccc(S(=O)(=O)N(C)C[C@@H]2OCCCC[C@H](C)Oc3ccc(NC(=O)Nc4cccc5ccccc45)cc3C(=O)N([C@H](C)CO)C[C@H]2C)cc1	1	34*	0	0	6	-38
Cc1ccsc1-c1n[nH]c(=S)n1C1CCCCC1	-41*	-2	.	0	.	-3
COc1ccccc1N(CC(=O)NCCSc1ccccc1)S(=O)(=O)c1ccccc1	-31*	.	3	0	-2	-11
CCNC(=O)C[C@H]1CC[C@@H]2[C@@H](COc3ccc(NC(=O)Nc4c(C)noc4C)cc3C(=O)N2C)O1	6	0	1	0	-1	-2
COc1ccc(-c2ccc(C3[C@H]4CNC[C@@H]3N4C(=O)Nc3cccc(OC)c3)cc2)cc1 (stereo partly specified)	-5	0	.	0	.	67*!
COc1ccc(N2CCN(C(=O)C3Cc4ccccc4CN3C(=O)c3ccco3)CC2)cc1 (stereo unspecified)	.	0	1	0	1	-11
C[C@@H]1CN([C@@H](C)CO)C(=O)c2cccc(NC(=O)C3CC3)c2O[C@H]1CN(C)Cc1ccccc1	-3	52*	-12	0	-4	0
CC1CC(C)CN(C(=O)/C=C/c2ccc([N+](=O)[O-])s2)C1 (stereo unspecified)	-29*	.	-26	4	-2	-3
CCN(c1ccc(NC(=O)COC(=O)c2ccc(C)s2)cc1)C(C)C	-27*	.	-4	0	4	-11
Cn1c(CNS(=O)(=O)c2ccc(Cl)cc2)cc(=O)n(C)c1=O	9	97*	5	0	0	-2
CCCNC(=O)C[C@H]1CC[C@@H]2[C@@H](COc3ccc(NC(=O)c4cc(F)cc(F)c4)cc3C(=O)N2C)O1	-4	0	5	0	-3	.
